This passage reports Activity, EC50 and fold change (FC) results from ChEMBL document CHEMBL4177549, “Malonylginsenosides with Potential Antidiabetic Activities from the Flower Buds of Panax ginseng” (J Nat Prod, 2017).

A word on the EC50: it is the concentration that produces a half-maximal response.

Activity calls are given as the source filed them. No cut-off for these calls is given here.

For assay [1], the target named is T1, AMPK alpha2/beta1/gamma1 (Homo sapiens) (UniProt P54646+P54619+Q9Y478). The assay can be described thus: Activation of recombinant AMPKalpha2beta1gamma1 (unknown origin) expressed in Escherichia coli BL21 in presence of CaMKKbeta (unknown origin) at 10 uM incubated for 45 mins in presence of substrate-1 peptide and ATP by HTRF assay relative to untreated control.
T1 sequence (P54619 whole entry partner): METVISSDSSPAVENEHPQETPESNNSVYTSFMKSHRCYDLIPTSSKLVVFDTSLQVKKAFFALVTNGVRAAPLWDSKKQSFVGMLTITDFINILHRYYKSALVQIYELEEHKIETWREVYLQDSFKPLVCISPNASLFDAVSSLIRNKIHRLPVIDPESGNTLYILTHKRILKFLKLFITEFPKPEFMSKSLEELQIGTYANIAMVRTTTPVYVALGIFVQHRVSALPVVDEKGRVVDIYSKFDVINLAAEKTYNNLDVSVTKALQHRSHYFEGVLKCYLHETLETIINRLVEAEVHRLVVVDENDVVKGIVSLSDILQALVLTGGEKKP
T1 sequence (P54646 whole entry): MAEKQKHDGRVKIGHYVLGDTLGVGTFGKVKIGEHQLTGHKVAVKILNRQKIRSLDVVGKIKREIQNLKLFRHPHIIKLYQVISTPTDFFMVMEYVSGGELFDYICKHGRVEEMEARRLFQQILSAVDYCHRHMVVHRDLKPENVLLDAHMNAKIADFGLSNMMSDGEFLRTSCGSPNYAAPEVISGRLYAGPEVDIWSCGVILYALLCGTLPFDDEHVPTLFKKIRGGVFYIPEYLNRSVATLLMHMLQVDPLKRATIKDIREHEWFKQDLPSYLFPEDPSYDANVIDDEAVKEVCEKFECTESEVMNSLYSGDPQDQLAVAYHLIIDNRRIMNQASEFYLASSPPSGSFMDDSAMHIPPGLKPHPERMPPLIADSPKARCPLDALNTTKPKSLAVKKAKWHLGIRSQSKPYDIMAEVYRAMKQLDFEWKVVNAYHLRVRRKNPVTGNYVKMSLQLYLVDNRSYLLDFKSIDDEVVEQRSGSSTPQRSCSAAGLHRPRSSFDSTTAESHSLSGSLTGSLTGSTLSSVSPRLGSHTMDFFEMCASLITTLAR
T1 sequence (Q9Y478 2-270 partner limits assumed): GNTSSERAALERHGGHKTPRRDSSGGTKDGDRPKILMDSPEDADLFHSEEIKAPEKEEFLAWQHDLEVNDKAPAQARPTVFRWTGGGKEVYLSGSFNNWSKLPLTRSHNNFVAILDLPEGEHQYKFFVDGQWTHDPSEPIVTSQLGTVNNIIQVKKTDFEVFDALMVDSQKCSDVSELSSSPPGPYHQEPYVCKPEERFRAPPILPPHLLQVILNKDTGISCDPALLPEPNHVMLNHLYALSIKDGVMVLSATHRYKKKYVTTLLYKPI

In the next assay the target is AMPK alpha2/beta1/gamma1 (Homo sapiens, UniProt P54619+P54646+Q9Y478). The assay can be described thus: Activation of recombinant AMPKalpha2beta1gamma1 (unknown origin) expressed in Escherichia coli BL21 in presence of CaMKKbeta (unknown origin) incubated for 45 mins in presence of substrate-1 peptide and ATP by HTRF assay.
AMPK alpha2/beta1/gamma1, sequence (P54646 whole entry): as the sequence (P54646 whole entry) above
AMPK alpha2/beta1/gamma1, sequence (P54619 whole entry): as the sequence (P54619 whole entry partner) above
AMPK alpha2/beta1/gamma1, sequence (Q9Y478 whole entry): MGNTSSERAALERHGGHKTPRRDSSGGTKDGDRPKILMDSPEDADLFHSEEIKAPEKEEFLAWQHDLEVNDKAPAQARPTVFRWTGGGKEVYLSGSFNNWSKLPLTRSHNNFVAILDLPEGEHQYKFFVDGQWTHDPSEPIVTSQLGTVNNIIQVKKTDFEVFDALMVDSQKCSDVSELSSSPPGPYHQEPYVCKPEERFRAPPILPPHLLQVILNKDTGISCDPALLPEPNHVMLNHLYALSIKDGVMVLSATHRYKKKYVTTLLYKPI
The target in assay [2] is T1, AMPK alpha2/beta1/gamma1 (Homo sapiens). Nature of the assay: Activation of recombinant AMPKalpha2beta1gamma1 (unknown origin) expressed in Escherichia coli BL21 in presence of CaMKKbeta (unknown origin) incubated for 45 mins in presence of substrate-1 peptide and ATP by HTRF assay relative to untreated control.
Assay [3] has as its system L6. Nature of the assay: Induction of glucose consumption in differentiated rat L6 cells at 20 uM incubated for 12 hrs in presence of 0.5% bovine serum albumin and low-glucose by glucose oxidase method. Format: functional, cell-based. Put shortly: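 L6 myoblasts were grown in high-glucose DMEM with 10% FBS and then differentiated into myotubes in 2% FBS for 4−6 days. The myotubes were treated for 12 h in low-glucose (1000 mg/L) DMEM with 0.5% BSA. Medium glucose was measured by glucose oxidase. Consumption was calculated as the glucose in cell-free blank wells minus the glucose in wells with cells.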

Assay [4] concerns L6. The assay can be described thus: Induction of glucose consumption in differentiated rat L6 cells at 10 uM incubated for 12 hrs in presence of 0.5% bovine serum albumin and low-glucose by glucose oxidase method. It is filed as functional, cell-based. Put shortly: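 L6 myoblasts grown in high-glucose (4500 mg/L) DMEM with 10% FBS, then differentiated to myotubes in high-glucose DMEM with 2% FBS for 4−6 days. Compound added in 0.5% BSA low-glucose (1000 mg/L) DMEM for 12 h. Medium glucose read by glucose oxidase method. Consumption calculated as cell-free blank wells minus wells with cells.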

As to `COc1ccc2cc3[n+](cc2c1OC)CCc1cc2c(cc1-3)OCO2`, in assay [1], the outcome was Active.
Regarding `CC(C)=CCC[C@](C)(O[C@@H]1O[C@H](CO[C@@H]2O[C@H](CO)[C@@H](O)[C@H](O)[C@H]2O)[C@@H](O)[C@H](O)[C@H]1O)[C@H]1CC[C@]2(C)[C@@H]1[C@H](O)C[C@@H]1[C@@]3(C)CC[C@H](O[C@@H]4O[C@H](CO)[C@@H](O)[C@H](O)[C@H]4O[C@@H]4O[C@H](CO)[C@@H](O)[C@H](O)[C@H]4O)C(C)(C)[C@@H]3CC[C@]12C` [GINSENOSIDE RB1], on AMPK alpha2/beta1/gamma1, the EC50 fell in the range of 0.0168 to 2.8 µM.
As to `CC(C)=CCC[C@](C)(O[C@@H]1O[C@H](CO[C@@H]2OC[C@H](O)[C@H](O)[C@H]2O)[C@@H](O)[C@H](O)[C@H]1O)[C@H]1CC[C@]2(C)[C@@H]1[C@H](O)C[C@@H]1[C@@]3(C)CC[C@H](O[C@@H]4O[C@H](CO)[C@@H](O)[C@H](O)[C@H]4O[C@@H]4O[C@H](CO)[C@@H](OC(=O)CC(=O)O)[C@H](O)[C@H]4O)C(C)(C)[C@@H]3CC[C@]12C`, at AMPK alpha2/beta1/gamma1, the EC50 lay within 0.0168 to 2.8 µM. Further, in assay [2], the fold change (FC) was in the range of 1.7 to 4.7.
On the same counts, the results for `CC(C)=CCC[C@](C)(O[C@@H]1O[C@H](CO[C@@H]2O[C@H](CO)[C@@H](OC(=O)CC(=O)O)[C@H](O)[C@H]2O)[C@@H](O)[C@H](O)[C@H]1O)[C@H]1CC[C@]2(C)[C@@H]1[C@H](O)C[C@@H]1[C@@]3(C)CC[C@H](O[C@@H]4O[C@H](CO)[C@@H](O)[C@H](O)[C@H]4O[C@@H]4O[C@H](CO)[C@@H](O)[C@H](O)[C@H]4O)C(C)(C)[C@@H]3CC[C@]12C` are 0.0168 to 2.8 µM and 1.7 to 4.7.
On to `CC(C)=CCC[C@](C)(O[C@@H]1O[C@H](CO[C@@H]2O[C@H](CO)[C@@H](O)[C@H](O)[C@H]2O)[C@@H](O)[C@H](O)[C@H]1O)[C@H]1CC[C@]2(C)[C@@H]1[C@H](O)C[C@@H]1[C@@]3(C)CC[C@H](O[C@@H]4O[C@H](CO)[C@@H](O)[C@H](O)[C@H]4O[C@@H]4O[C@H](COC(=O)CC(=O)O)[C@@H](O)[C@H](O)[C@H]4O)C(C)(C)[C@@H]3CC[C@]12C`, for which, on AMPK alpha2/beta1/gamma1, the EC50 was 0.0168 to 2.8 µM. Moreover, the fold change (FC) in assay [2] is 1.7 to 4.7.
On to `CC(C)=CCC[C@](C)(O[C@@H]1O[C@H](CO[C@@H]2OC[C@H](O)[C@H](O)[C@H]2O)[C@@H](O)[C@H](O)[C@H]1O)[C@H]1CC[C@]2(C)[C@@H]1[C@H](O)C[C@@H]1[C@@]3(C)CC[C@H](O[C@@H]4O[C@H](CO)[C@@H](O)[C@H](O)[C@H]4O[C@@H]4O[C@H](COC(=O)CC(=O)O)[C@@H](O)[C@H](O)[C@H]4O)C(C)(C)[C@@H]3CC[C@]12C`, for which the result with L6 [3] was Active.
With `CC(C)=CCC[C@](C)(O[C@@H]1O[C@H](CO)[C@@H](O)[C@H](O)[C@H]1O)[C@H]1CC[C@]2(C)[C@@H]1[C@H](O)C[C@@H]1[C@@]3(C)CC[C@H](O[C@@H]4O[C@H](CO)[C@@H](O)[C@H](O)[C@H]4O[C@@H]4O[C@H](COC(=O)CC(=O)O)[C@@H](O)[C@H](O)[C@H]4O)C(C)(C)[C@@H]3CC[C@]12C`, the EC50 at AMPK alpha2/beta1/gamma1 fell in the range of 0.0168 to 2.8 µM. Moreover, the fold change (FC) in assay [2] is 1.7 to 4.7.
On the same counts, the results for `CC(C)=CCC[C@](C)(O[C@@H]1O[C@H](CO)[C@@H](O)[C@H](O)[C@H]1O)[C@H]1CC[C@]2(C)[C@@H]1[C@H](O)C[C@@H]1[C@@]3(C)CC[C@H](O[C@@H]4O[C@H](CO)[C@@H](O)[C@H](O)[C@H]4O[C@@H]4O[C@H](CO)[C@@H](OC(=O)CC(=O)O)[C@H](O)[C@H]4O)C(C)(C)[C@@H]3CC[C@]12C` are 0.0168 to 2.8 µM and 1.7 to 4.7.
In the case of `CC(C)=CCC[C@](C)(O[C@@H]1O[C@H](CO)[C@@H](O)[C@H](O)[C@H]1O)[C@H]1CC[C@]2(C)[C@@H]1[C@H](O)C[C@@H]1[C@@]3(C)CC[C@H](O[C@@H]4O[C@H](CO)[C@@H](O)[C@H](O)[C@H]4O[C@@H]4O[C@H](CO)[C@@H](O)[C@H](O)[C@H]4O)C(C)(C)[C@@H]3CC[C@]12C` [GINSENOSIDE RD], the EC50 at AMPK alpha2/beta1/gamma1 lay within 0.0168 to 2.8 µM.
Turning to `CC(C)=CCC[C@](C)(O[C@@H]1O[C@H](CO[C@@H]2O[C@@H](CO)[C@H](O)[C@H]2O)[C@@H](O)[C@H](O)[C@H]1O)[C@H]1CC[C@]2(C)[C@@H]1[C@H](O)C[C@@H]1[C@@]3(C)CC[C@H](O[C@@H]4O[C@H](CO)[C@@H](O)[C@H](O)[C@H]4O[C@@H]4O[C@H](COC(=O)CC(=O)O)[C@@H](O)[C@H](O)[C@H]4O)C(C)(C)[C@@H]3CC[C@]12C`, the EC50 at AMPK alpha2/beta1/gamma1 fell in the range of 0.0168 to 2.8 µM. Moreover, in assay [2], the fold change (FC) fell in the range of 1.7 to 4.7.
On to `CC(C)=CCC[C@](C)(O[C@@H]1O[C@H](CO)[C@@H](O)[C@H](O)[C@H]1O)[C@H]1CC[C@]2(C)[C@@H]1[C@H](O)C[C@@H]1[C@@]3(C)CC[C@H](O)C(C)(C)[C@@H]3[C@@H](O[C@@H]3O[C@H](COC(=O)CC(=O)O)[C@@H](O)[C@H](O)[C@H]3O[C@@H]3O[C@@H](C)[C@H](O)[C@@H](O)[C@H]3O)C[C@]12C`, for which the outcome with L6 [3] was Active.
In the case of `CC(C)=CCC[C@](C)(O[C@@H]1O[C@H](CO[C@@H]2OC[C@H](O)[C@H](O)[C@H]2O)[C@@H](O)[C@H](O)[C@H]1O)[C@H]1CC[C@]2(C)[C@@H]1[C@H](O)C[C@@H]1[C@@]3(C)CC[C@H](O[C@@H]4O[C@H](CO)[C@@H](O)[C@H](O)[C@H]4O[C@@H]4O[C@H](CO)[C@@H](O)[C@H](O)[C@H]4O)C(C)(C)[C@@H]3CC[C@]12C` [GINSENOSIDE RB2], the outcome in the assay with L6 [4] and with L6 [3] was Active. In addition, the 50% effective concentration (EC50) on AMPK alpha2/beta1/gamma1 is 0.0168 µM. Besides, the fold change (FC) in assay [2] is 4.7.
